Most compounds without a hit are left out; they make up all but 2.9% or so of the library.
MEKK3 PB1 HTS: MEKK3-MEK5 PB1 interaction, increase or decrease; 1.4% of 290,000 active; bead-based flow cytometry, Alexa488-MEK5 binding to MEKK3; actives lie on both sides; 0 = blocked by unlabeled MEK5, 100 = vehicle; AID 1529; binding response (% of control), % at 10 µM;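 active means binding response more than 3 SD above or below the average of its plate-row segment, actives on both sides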;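 further: Alexa488 bead fluorescence after subtracting the streptavidin-only scavenger bead signal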
B2AR ag: human beta-2 adrenergic receptor agonism by FAP; Am2.2-beta2AR cells, FAP receptor internalization, flow cytometry; response, % (concentration not given with the values); 0.43% of 340,000 active;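 active means response above a set limit, near 3 SD of response in nonfluorescent compounds, cut at about 42% in these data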
ATG4B inh: blocks human ATG4B protease cleavage of LC3 substrate | Q9Y4P1 | ATG4B cleavage of LC3-PLA2, NBD-HPC fluorescence, 1 h | inhibition, % at 8.33 µM | 0.51% of 340,000 active; in the data active means inhibition above about 40%
Target sequence (Q9Y4P1 whole entry, looked up): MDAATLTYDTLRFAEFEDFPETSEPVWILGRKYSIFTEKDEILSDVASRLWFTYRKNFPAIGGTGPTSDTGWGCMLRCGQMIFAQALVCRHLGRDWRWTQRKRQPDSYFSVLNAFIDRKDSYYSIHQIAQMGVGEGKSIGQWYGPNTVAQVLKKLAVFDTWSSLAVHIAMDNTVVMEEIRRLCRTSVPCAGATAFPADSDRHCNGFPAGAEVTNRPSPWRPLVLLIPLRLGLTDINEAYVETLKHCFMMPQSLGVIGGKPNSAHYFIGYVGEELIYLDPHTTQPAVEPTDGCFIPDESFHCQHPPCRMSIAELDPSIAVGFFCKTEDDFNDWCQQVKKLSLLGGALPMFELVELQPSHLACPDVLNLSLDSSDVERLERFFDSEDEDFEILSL
MEKK2 mut-MEK5: signal of MEK5 binding to mutant human MEKK2 PB1 domain. percent response, % at 10 µM. bead flow cytometry, Alexa488-MEK5 binding to MEKK2 mutant. 0.35% of 290,000 active; in the data active means percent response above about 24%, passing the limit was not always enough
MEKK2 WT-MEK5: raises or lowers MEK5 binding to wildtype human MEKK2 PB1 domain | Q9Y2U5 | bead flow cytometry, Alexa488-MEK5 binding to MEKK2 WT; actives lie on both sides | binding response (% of control), % at 10 µM | 1.1% of 290,000 active | AID 1531; in the data active means binding response below about 67% or above about 130%
Dynein transport: dynein cargo transport inhibition; z-score, hits read low; 0.47% of 220,000 active; 3617.4 mouse cells, GR-EGFP nuclear translocation imaging; test concentration mostly 20 µM; stimulated with dexamethasone, 1 µM; hits give low values;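 active means plate z-score of nuclear minus cytoplasmic receptor signal below a set negative limit, without overly bright fluorescence or cell loss, cut at about -3.5 in these data, passing the limit was not always enough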;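 further: z-score of nuclear minus cytoplasmic ring GR-EGFP intensity difference per well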
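Also added – dexamethasone, 1.0 µM final · Buffer or medium – tet-free, stripped-serum medium · Schedule – induction 48 h, compound 1 h, agonist 30 min · Detection – formaldehyde fixation, Hoechst nuclear stain, 10x automated fluorescence imaging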
MEKK2wt confirm: raises or lowers MEK5 binding to wildtype human MEKK2, retest; 2.4% of 5,900 active; bead flow cytometry, Alexa488-MEK5 binding to MEKK2 WT; actives lie on both sides; shares compounds with MEKK3 PB1 HTS; AID 1892; binding response (% of control), % at 10 µM; in the data active means binding response below about 16% or above about 210%; inactive means in between
MEKK2mut-MEK5: signal of MEK5 binding to mutant human MEKK2, retest; percent response, % at 10 µM; shares compounds with MEKK3 PB1 HTS; AID 1893; bead flow cytometry, Alexa488-MEK5 binding to MEKK2 mutant; 2% of 5,900 active; in the data active means percent response mostly above about 71%, no sharp cut-off; inactive means mostly below about 38%;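 further: higher means compound restores mutant binding toward wildtype level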
MEKK3-MEK5 inh: MEKK3-MEK5 PB1 inhibition, single concentration confirmation; shares compounds with MEKK3 PB1 HTS; bead flow cytometry, Alexa488-MEK5 binding to MEKK3; hits give low values; binding response (% of control), % at 10 µM; 1.8% of 5,900 active;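 active means binding response below 72% of control, or above a set upper limit, though filed actives all read lower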;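 further: 100% = DMSO only wells and 0% = binding blocked by excess unlabeled MEK5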
* marks the source's active call; other numbers are inactive results; [ ] = dose if it differs, or a comment.

What do the screens show for `CCCCN1C(=O)CCC(C(=O)O)C1c1ccccc1` (stereo not drawn)?
MEKK3 PB1 HTS: 0.0*[inhibitor]; B2AR ag: -1.8; ATG4B inh: -14.1; MEKK2 mut-MEK5: -17.0; MEKK2 WT-MEK5: -1.0*[inhibitor]; Dynein transport: -0.85; MEKK2wt confirm: 91.0; MEKK2mut-MEK5: -7.0; MEKK3-MEK5 inh: 85.0

What do the screens show for `CC(=O)N1CCN(C(=S)c2cccc([N+](=O)[O-])c2)CC1`?
MEKK3 PB1 HTS: 132.0*; B2AR ag: -2.6; ATG4B inh: -13.7; MEKK2 mut-MEK5: 0.0; MEKK2 WT-MEK5: 109.0; Dynein transport: -0.0476; MEKK2wt confirm: 45.0; MEKK2mut-MEK5: -14.0; MEKK3-MEK5 inh: 72.0

How did Cc1ccc(/C=C/C(=O)Nc2ccc([N+](=O)[O-])cc2)o1 do in these assays?
MEKK3 PB1 HTS: 107.0; B2AR ag: -0.2; ATG4B inh: -5.3; MEKK2 mut-MEK5: 4.0; MEKK2 WT-MEK5: 105.0; Dynein transport: -1.02

How did Cc1cc(NC(=O)c2cccc(S(=O)(=O)N3CCC(C)CC3)c2)no1 do in these assays?
MEKK3 PB1 HTS: 101.0; B2AR ag: -8.8; ATG4B inh: -8.2; MEKK2 mut-MEK5: 1.0; MEKK2 WT-MEK5: 99.0

Results for COc1cc(OC)c(OC)cc1CNCCSc1nnnn1C ?
MEKK3 PB1 HTS: 100.0; B2AR ag: -3.5; ATG4B inh: -9.9; MEKK2 mut-MEK5: -12.0; MEKK2 WT-MEK5: 92.0; Dynein transport: 2.42

Results for O=C(Nc1ccc2nc3n(c(=O)c2c1)CCCCC3)C(=O)N1CCN(c2ccccc2)CC1 ?
MEKK3 PB1 HTS: 102.0; B2AR ag: 0.8; ATG4B inh: -7.0; MEKK2 mut-MEK5: 0.0; MEKK2 WT-MEK5: 104.0

Results for CC(=O)NCCn1c(C)cc2ccccc21 ?
MEKK3 PB1 HTS: 101.0; B2AR ag: -5.9; ATG4B inh: 3.5; MEKK2 mut-MEK5: 5.0; MEKK2 WT-MEK5: 106.0; Dynein transport: 2.05

What do the screens show for `CC(=O)c1ccc(-n2nnnc2SCC(=O)NC2CCCCC2)cc1`?
MEKK3 PB1 HTS: 103.0; B2AR ag: -3.2; ATG4B inh: 6.3; MEKK2 mut-MEK5: -2.0; MEKK2 WT-MEK5: 102.0

What do the screens show for `Cc1ccc(C(=O)NCC(=O)OC(C)C(=O)Nc2ccc(N(C)C)cc2)s1` (stereo not drawn)?
MEKK3 PB1 HTS: 49.0*[inhibitor]; B2AR ag: 5.5; ATG4B inh: -4.8; MEKK2 mut-MEK5: -15.0; MEKK2 WT-MEK5: 50.0; Dynein transport: 1.41; MEKK2wt confirm: 113.0; MEKK2mut-MEK5: 10.0; MEKK3-MEK5 inh: 108.0

How did CCOc1ccccc1N(CC(=O)OC)S(=O)(=O)c1ccccc1 do in these assays?
MEKK3 PB1 HTS: 126.0*; B2AR ag: 2.0; ATG4B inh: -16.3; MEKK2 mut-MEK5: 6.0; MEKK2 WT-MEK5: 121.0; Dynein transport: -0.432; MEKK2wt confirm: 103.0; MEKK2mut-MEK5: 1.0; MEKK3-MEK5 inh: 99.0

What do the screens show for `O=C(NCCC1=CCCCC1)C(=O)c1c[nH]c2ccccc12`?
MEKK3 PB1 HTS: 133.0*; B2AR ag: -18.0; ATG4B inh: 25.8; MEKK2 mut-MEK5: 1.0; MEKK2 WT-MEK5: 106.0; Dynein transport: 0.416; MEKK2wt confirm: 96.0; MEKK2mut-MEK5: -12.0; MEKK3-MEK5 inh: 99.0

How did CCN(CC)CCN(C(=O)c1ccc(C(=O)c2ccccc2)cc1)c1nc2ccc(OC)cc2s1 do in these assays?
MEKK3 PB1 HTS: 113.0; B2AR ag: -3.7; ATG4B inh: 9.2; MEKK2 mut-MEK5: 37.0*; MEKK2 WT-MEK5: 172.0*; MEKK2wt confirm: 163.0; MEKK2mut-MEK5: 31.0; MEKK3-MEK5 inh: 105.0

How did COc1cccc(/C=N/Nc2ccc([N+](=O)[O-])cc2)c1O do in these assays?
MEKK3 PB1 HTS: 99.0; B2AR ag: 16.7; ATG4B inh: -15.6; MEKK2 mut-MEK5: 8.0; MEKK2 WT-MEK5: 100.0

How did COc1ccnc(Oc2ccccc2)c1C(=O)N/C=N/OCc1ccccc1 do in these assays?
MEKK3 PB1 HTS: 67.0*[inhibitor]; B2AR ag: -10.8; ATG4B inh: 1.6; MEKK2 mut-MEK5: -39.0; MEKK2 WT-MEK5: 68.0; Dynein transport: -0.84; MEKK2wt confirm: 103.0; MEKK2mut-MEK5: -3.0; MEKK3-MEK5 inh: 103.0

How did COc1ccc(/C=C/c2cc(-c3ccc(C)cc3)o[n+]2C)cc1 do in these assays?
MEKK3 PB1 HTS: 109.0; B2AR ag: 34.5; ATG4B inh: 14.2; MEKK2 mut-MEK5: 18.0; MEKK2 WT-MEK5: 155.0*; Dynein transport: -0.991; MEKK2wt confirm: 112.0; MEKK2mut-MEK5: 9.0; MEKK3-MEK5 inh: 95.0

Results for CCc1ccc(C(=O)NCc2ccc(Cl)cc2)cc1 ?
MEKK3 PB1 HTS: 71.0*[inhibitor]; B2AR ag: -1.9; ATG4B inh: -2.5; MEKK2 mut-MEK5: -1.0; MEKK2 WT-MEK5: 97.0; Dynein transport: 0.988; MEKK2wt confirm: 98.0; MEKK2mut-MEK5: -1.0; MEKK3-MEK5 inh: 102.0

What do the screens show for `CC(C)CN(C(=O)COC(=O)c1cc2ccccc2cc1O)c1c(N)n(Cc2ccccc2)c(=O)[nH]c1=O`?
B2AR ag: -2.5; ATG4B inh: -19.8

Results for CN1CCN(CC(=O)N2CCn3c4c(c5cc(C6CCCCC6)ccc53)CCCC42)CC1 (stereo not drawn) ?
MEKK3 PB1 HTS: 112.0; B2AR ag: 16.4; ATG4B inh: -2.8; MEKK2 mut-MEK5: 84.0*; MEKK2 WT-MEK5: 253.0*; Dynein transport: 4.03; MEKK2wt confirm: 215.0*; MEKK2mut-MEK5: 62.0; MEKK3-MEK5 inh: 108.0

What do the screens show for `CCOC(=O)C1(C)NC(c2cc(OC)c(OC)c(OC)c2)C2C(=O)N(CC)C(=O)C21` (stereo not drawn)?
MEKK3 PB1 HTS: 2.0*[inhibitor]; B2AR ag: 7.7; ATG4B inh: -10.6; MEKK2 mut-MEK5: -14.0; MEKK2 WT-MEK5: 2.0*[inhibitor]; Dynein transport: 0.637; MEKK2wt confirm: 108.0; MEKK2mut-MEK5: 6.0; MEKK3-MEK5 inh: 104.0

How did O=C1CN(C(=O)CSc2nnc(C3CC3)n2-c2ccccc2)c2ccccc2N1 do in these assays?
MEKK3 PB1 HTS: 105.0; B2AR ag: 10.0; ATG4B inh: -4.6; MEKK2 mut-MEK5: 7.0; MEKK2 WT-MEK5: 108.0; Dynein transport: 1.51

How did COc1ccc(CC(=O)NC2CC(C)(C)NC(C)(C)C2)cc1OC do in these assays?
MEKK3 PB1 HTS: 105.0; B2AR ag: 10.2; ATG4B inh: -1.3; MEKK2 mut-MEK5: 2.0; MEKK2 WT-MEK5: 100.0

Screens as filed in PubChem BioAssay.
